A word on the IC50: it is the midpoint of a concentration-inhibition curve. Read a high IC50 as a need for much substance.

A value given as a limit tells only on which side of the number the result lay.

Holding throughout (format): functional, cell-based
In one experiment the test system is Ca-Ski. Description: Antiproliferative activity against human CaSki cells after 48 hrs by MTT assay. Summed up: (§1)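 Cytotoxicity was read by MTT method on human Caski cervical, MDA-MB-231 breast, CNE2 nasopharyngeal and HepG2 hepatocellular carcinoma lines. Mitomycin C served as positive control, and medium containing 0.1% DMSO was the negative control. IC50 values are reported in μM. Other details follow an earlier protocol.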
In general terms: Tetrazolium assays rely on reduction of a dye to a coloured formazan, in cell work by metabolically active cells.

A further experiment relates to MDA-MB-231. Description: Antiproliferative activity against human MDA-MB-231 cells after 48 hrs by MTT assay. The conditions noted are these: MDA-MB-231, 48 h. Summed up: as §1
The test system of another experiment is CNE-2. Nature of the experiment: Antiproliferative activity against human CNE2 cells after 48 hrs by MTT assay. Conditions: CNE-2, 48 h. The essentials: as §1
Another experiment has as its system HepG2. Nature of the experiment: Antiproliferative activity against human HepG2 cells after 48 hrs by MTT assay. The conditions noted are these: HepG2, 48 h. The essentials: as §1

Take `C=C1C(=O)O[C@@H]2/C=C(/CO)[C@@H](OC(C)=O)C/C=C(\C)C[C@@H](OC(=O)/C(=C\C)CO)[C@@H]12`: the half-inhibitory concentration (IC50) is above 10 µM in the experiment with Ca-Ski, above 10 µM in the experiment on MDA-MB-231, above 10 µM in the experiment on CNE-2 and 7.6 µM in the experiment with HepG2.

On to `C=C1C(=O)O[C@@H]2/C=C(/C)[C@@H](OC(C)=O)C/C=C(\C)C[C@@H](OC(=O)/C(=C\C)CO)[C@@H]12`, for which the IC50 with Ca-Ski is above 10 µM; in the experiment with MDA-MB-231 it was 0.8 µM; in the experiment with CNE-2, above 10 µM; with HepG2, 3.6 µM.

`C=C1C(=O)O[C@@H]2/C=C(/C)[C@@H](OC(C)=O)C[C@@H](O)C(=C)C[C@@H](OC(=O)/C(=C\C)CO)[C@@H]12`: the IC50 in the experiment with Ca-Ski, with MDA-MB-231, in the experiment on CNE-2 and in the experiment with HepG2 was above 10 µM throughout.

For the compound `C=C1C(=O)O[C@@H]2/C=C(/C)[C@@H](OC(C)=O)[C@H](O)/C=C(\C)C[C@@H](OC(=O)/C(=C\C)CO)[C@@H]12`, the half-inhibitory concentration (IC50) in the experiment with Ca-Ski, in the experiment with MDA-MB-231, with CNE-2 and in the experiment on HepG2 was above 10 µM in each case.

Take `C=C1C(=O)O[C@@H]2/C=C(/CO)[C@@H](OC(C)=O)C/C=C(\C)C[C@@H](OC(=O)/C(C)=C/C)[C@@H]12`: the 50% inhibitory concentration (IC50) in the experiment with Ca-Ski, in the experiment with MDA-MB-231, with CNE-2 and in the experiment on HepG2 was above 10 µM each time.

With `C=C1C(=O)O[C@@H]2/C=C(/C)[C@H](OC(C)=O)C/C=C(\C)C[C@@H](OC(=O)/C(=C\C)CO)[C@@H]12`, the IC50 in the experiment with Ca-Ski is above 10 µM; in the experiment with MDA-MB-231 it was 3.3 µM; with CNE-2 it was above 10 µM; in the experiment on HepG2 it was 6.3 µM.

Turning to `C=C1C(=O)O[C@@H]2/C=C(/C)[C@@H](OC(C)=O)[C@H](OC(C)=O)/C=C(\C)C[C@@H](OC(=O)/C(=C\C)CO)[C@@H]12`, the IC50 with Ca-Ski, with MDA-MB-231, in the experiment on CNE-2 and in the experiment on HepG2 was above 10 µM in each case.

With `C=C1C(=O)O[C@@H]2/C=C(/COC(C)=O)[C@@H](OC(C)=O)C/C=C(\C)C[C@@H](OC(=O)/C(C)=C/CO)[C@@H]12`, the IC50 in the experiment on Ca-Ski, in the experiment with MDA-MB-231, in the experiment with CNE-2 and in the experiment on HepG2 was above 10 µM throughout.

`C=C1C(=O)O[C@@H]2/C=C(/CO)[C@@H](OC(C)=O)C[C@@H](O)C(=C)C[C@@H](OC(=O)/C(=C\C)CO)[C@@H]12`: the IC50 with Ca-Ski, in the experiment on MDA-MB-231, with CNE-2 and in the experiment with HepG2 was above 10 µM each time.

In the case of `CO[C@@]12[C@H](COC(N)=O)C3=C(C(=O)C(C)=C(N)C3=O)N1C[C@@H]1N[C@@H]12` [MITOMYCIN], the IC50 in the experiment with Ca-Ski is above 10 µM; in the experiment with MDA-MB-231, 4.4 µM; in the experiment on CNE-2 it was above 10 µM; in the experiment on HepG2 it was above 10 µM.

Source of the values: ChEMBL document CHEMBL4130604, “Germacrane-Type Sesquiterpenoids with Antiproliferative Activities from Eupatorium chinense” (J Nat Prod, 2018).
